Laboratory results taken from article PMC5558211 (Journal of medicinal chemistry, 2017).
“Also recorded” adds a separate entry of the source.

Legend:
[1] = biological target: 5FW-Brd4(1) (Homo sapiens, UniProt O60885); experiment: PrOF NMR titration; assay type: binding
Method in brief: (§1)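 19F NMR at 500 MHz with cryoprobe, 40–50 μM 5FW-labelled bromodomain in 50 mM Tris, 100 mM NaCl, pH 7.4, 5% D2O (BrdT samples also 3 mM DTT). Used 90° flip angle, 0.7 s relaxation delay, 0.1 s acquisition and 500 transients, referenced to TFA at −76.55 ppm. Ligand was titrated from concentrated DMSO stocks, keeping DMSO below 1%. Kd came from a one-site fit accounting for ligand depletion.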

[2] = system: p21Cip1; experiment: Western blot of p21Cip1 levels; assay type: cell-based; conditions: MM1.S cells, 6 h
Method in brief: (§2)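 MM1.S cells were grown in RPMI-1640 with 10% FBS at 37 °C, 5% CO2, seeded at 1 × 10^6 per well and exposed to increasing inhibitor concentrations for 6 h. Cells were pelleted (300 g, 5 min) and lysed at 4 °C with protease/phosphatase inhibitors plus 5 mM EDTA. Protein was quantified, run on 10 or 12.5% SDS-PAGE, transferred and probed with c-MYC or p21Cip1 antibodies, with chemiluminescent detection.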

[3] = system: c-Myc; experiment: Western blot of c-Myc levels; assay type: cell-based; conditions: MM1.S cells, 6 h
Method in brief: as §2

[4] = biological target: 5FW-BrdT(1) (Homo sapiens, UniProt Q58F21); experiment: PrOF NMR titration; assay type: binding
Method in brief: as §1

[5] = system: MM1.S cells; experiment: Cell viability; assay type: cell-based
[6] = biological target: T1, Brd4(1) (Homo sapiens, UniProt O60885); experiment: AlphaScreen competition against biotinylated compound 2; assay type: binding; conditions: for Hill slope: alpha-screen competition
[7] = Stability of DMSO solution over freeze-thaw cycles by ESI-MS; assay type: physicochemical; conditions: DMSO solution at −20 °C, several freeze-thaw cycles
[8] = biological target: 5FW-BPTF (Homo sapiens, UniProt Q12830); experiment: PrOF NMR titration; assay type: binding; conditions: non-BET bromodomain BPTF
[9] = biological target: BrdT(1) (Homo sapiens, UniProt Q58F21); experiment: Fluorescence anisotropy competition assay with BI-BODIPY tracer; assay type: binding
[10] = biological target: T1, Brd4(1); experiment: as above; assay type: binding

Row | SMILES | effect on p21Cip1 levels [2] | effect on c-Myc levels [3] | binding behaviour by PrOF NMR [1] | binding by fluorescence anisotropy [9] | also measured
1 | CCn1c(N)cc(=O)[nH]c1=O [6-amino-1-ethyluracil, reference compound] |  |  |  |  | ligand efficiency ([1]; from PrOF NMR Kd): 0.39 kcal/mol/non-hydrogen atom
2 | Cc1sc2c(c1C)C(c1ccc(Cl)cc1)=N[C@@H](CC(=O)OC(C)(C)C)c1nnc(C)n1-2 [Compound 2, (+)-JQ1, reference compound] | upregulation of p21Cip1 levels | dose-dependent reduction of c-Myc levels |  |  | 
3 | CCn1c2c(c(=O)[nH]c1=O)C(c1ccc(C)cc1)C1=C(COC1=O)N2 (stereo not drawn) [Compound 3, 1-Ethyl-5-(p-tolyl)-5,9-dihydrofuro[3′,4′:5,6]pyrido[2,3-d]pyrimidine-2,4,6(1H,3H,8H)-trione] | ineffective in altering c-Myc or p21Cip1 levels | ineffective in altering c-Myc or p21Cip1 levels | slow to intermediate exchange |  | binding behaviour by PrOF NMR [4]: slow to intermediate exchange; growth inhibition activity [5]: lacked growth inhibition activity; Hill slope [6]: −1; stability of dihydropyridine moiety [7]: remains stable; effect of serum on binding by PrOF NMR ([1]; presence of serum): did not interfere with the binding; binding by PrOF NMR [8]: does not bind; also recorded: no binding was detected
4 | Cc1ccc(C2C3=C(COC3=O)Nc3c2c(=O)n(C)c(=O)n3C)cc1 (stereo not drawn) [Compound 3e, 1,3-Dimethyl-5-(p-tolyl)-5,9-dihydrofuro[3′,4′:5,6]pyrido[2,3-d]pyrimidine-2,4,6(1H,3H,8H)-trione] |  |  |  | inactive | 
5 | COc1ccc(C2C3=C(COC3=O)Nc3c2c(=O)n(C)c(=O)n3C)cc1 (stereo not drawn) [Compound 3f, 5-(4-Methoxyphenyl)-1,3-dimethyl-5,9-dihydrofuro[3′,4′:5,6]pyrido[2,3-d]pyrimidine-2,4,6(1H,3H,8H)-trione] |  |  |  | inactive | 
6 | Cc1ccc(C2C3=C(COC3=O)Nc3c2c(=O)[nH]c(=O)n3CC(F)(F)F)cc1 (stereo not drawn) [Compound 3j, 5-(p-Tolyl)-1-(2,2,2-trifluoroethyl)-5,9-dihydrofuro[3′,4′:5,6]pyrido[2,3-d]pyrimidine-2,4,6(1H,3H,8H)-trione] | ineffective in altering c-Myc or p21Cip1 levels | ineffective in altering c-Myc or p21Cip1 levels | slow to intermediate exchange |  | growth inhibition activity [5]: lacked growth inhibition activity; IC50 [6]: 4.6 µM; Hill slope [6]: −1.6
7 | CCn1c2c(c(=O)n(C)c1=O)C(c1ccc(C)cc1)C1=C(COC1=O)N2 (stereo not drawn) [Compound 3m, 1-Ethyl-3-methyl-5-(p-tolyl)-5,9-dihydrofuro[3′,4′:5,6]pyrido[2,3-d]pyrimidine-2,4,6(1H,3H,8H)-trione] |  |  |  | inactive | 
8 | CCn1c(=O)[nH]c(=O)c2c(-c3ccc(C)cc3)c3c(nc21)COC3=O [Compound 3n, 1-Ethyl-5-(p-tolyl)furo[3′,4′:5,6]pyrido[2,3-d]pyrimidine-2,4,6(1H,3H,8H)-trione] |  |  |  | no binding was observed | binding by fluorescence anisotropy [10]: no binding was observed
9 | CCn1c2c(c(=O)[nH]c1=O)C(c1ccc(C)cc1)C1=C(CN(Cc3ccccc3)C1=O)N2 (stereo not drawn) [Compound 3p, 7-Benzyl-1-ethyl-5-(p-tolyl)-5,7,8,9-tetrahydro-1H-pyrrolo[3',4':5,6]pyrido[2,3-d]pyrimidine-2,4,6(3H)-trione] | concomitant increase in p21Cip1 | decreasing c-Myc expression levels |  |  | 
10 | CCn1c2c(c(=O)[nH]c1=O)C(c1ccc(C)cc1)C1=C(CN(CCc3ccccc3)C1=O)N2 (stereo not drawn) [Compound 3q, 1-Ethyl-7-phenethyl-5-(p-tolyl)-5,7,8,9-tetrahydro-1H-pyrrolo[3',4':5,6]pyrido[2,3-d]pyrimidine-2,4,6(3H)-trione] | concomitant increase in p21Cip1 | decreasing c-Myc expression levels |  |  | 
11 | CCn1c2c(c(=O)[nH]c1=O)C(c1ccc(C)cc1)C1=C(CN(CCc3ccc(OC)cc3)C1=O)N2 (stereo not drawn) [Compound 3r, 1-Ethyl-7-(4-methoxyphenethyl)-5-(p-tolyl)-5,7,8,9-tetrahydro-1H-pyrrolo[3',4':5,6]pyrido[2,3-d]pyrimidine-2,4,6(3H)-trione] | concomitant increase in p21Cip1 | decreasing c-Myc expression levels |  |  | 
12 | CCn1c2c(c(=O)[nH]c1=O)C(c1ccc(C)cc1)C1=C(CN(CCc3ccc(O)cc3)C1=O)N2 (stereo not drawn) [Compound 3s, 1-Ethyl-7-(4-hydroxyphenethyl)-5-(p-tolyl)-5,7,8,9-tetrahydro-1H-pyrrolo[3',4':5,6]pyrido[2,3-d]pyrimidine-2,4,6(3H)-trione] | concomitant increase in p21Cip1 | decreasing c-Myc expression levels | slow exchange |  | 
13 | O=C1COC(=O)C1 [tetronic acid, reference compound] |  |  | No binding was observed |  | 
